From ChEMBL document CHEMBL1155380, “Synthesis and characterization of a novel iNOS/Akt inhibitor Se,Se'-1,4-phenylenebis(1,2-ethanediyl)bisisoselenourea (PBISe)--against colon cancer” (Bioorg Med Chem Lett, 2010)
Active and inactive are the calls of the source. No cut-off for these calls is given here.

Legend:
HT-29 [1] = experiment: Antitumor activity against human HT-29 cells after 72 hrs by MTS assay; format: functional, cell-based; conditions: HT-29, 72 h
Method in brief: (§1)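 Colon adenocarcinoma cells (Advanced DMEM with 2 mM L-glutamine and 10% heat-treated FBS, or RPMI-1640 with 10% FBS) exposed to increasing concentrations (10–100 μM, or 1.6–50 μM) for 72 h. Viable cells quantified by MTS. IC50 from dose-response curves, at least three independent experiments.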

WM-115 = experiment: Antitumor activity against human WM115 cells after 24 hrs by MTS assay; format: functional, cell-based; conditions: WM-115, 24 h
Method in brief: (§2)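 Cells plated at 5×10^3 per well for 24 h, then treated with PBS vehicle or increasing concentrations (10–100 μM or 1–40 μM). Viable cells measured by MTS as percent of PBS control. IC50 from dose-response curves. Normal FF2441 fibroblasts run alongside. Lines grown in DMEM/10% FBS, except WM115 in Tu2% medium without calcium chloride, with 2% heat-treated FBS.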

HT-1080 = experiment: Antitumor activity against human HT1080 cells after 24 hrs by MTS assay; format: functional, cell-based; conditions: HT-1080, 24 h; method in brief: as §2
A549 = experiment: Antitumor activity against human A549 cells after 24 hrs by MTS assay; format: functional, cell-based; conditions: A549, 24 h; method in brief: as §2
PC-3 = experiment: Antitumor activity against human PC3 cells after 24 hrs by MTS assay; format: functional, cell-based; conditions: PC-3, 24 h; method in brief: as §2
OVCAR-3 = experiment: Antitumor activity against human OVCAR-3 cells after 24 hrs by MTS assay; format: functional, cell-based; conditions: OVCAR-3, 24 h; method in brief: as §2
MDA-MB-231 = experiment: Antitumor activity against human MDA-MB-231 cells after 24 hrs by MTS assay; format: functional, cell-based; conditions: MDA-MB-231, 24 h; method in brief: as §2
[2] = molecular target: Nitric oxide synthase, inducible (Homo sapiens) (UniProt P35228); experiment: Inhibition of iNOS in human Caco-2 cells assessed as reduction of total nitrite production at 2 uM after 72 hrs by colorimetric assay relative to control; format: cell-based
Chain of Nitric oxide synthase, inducible (Homo sapiens) (P35228 whole entry): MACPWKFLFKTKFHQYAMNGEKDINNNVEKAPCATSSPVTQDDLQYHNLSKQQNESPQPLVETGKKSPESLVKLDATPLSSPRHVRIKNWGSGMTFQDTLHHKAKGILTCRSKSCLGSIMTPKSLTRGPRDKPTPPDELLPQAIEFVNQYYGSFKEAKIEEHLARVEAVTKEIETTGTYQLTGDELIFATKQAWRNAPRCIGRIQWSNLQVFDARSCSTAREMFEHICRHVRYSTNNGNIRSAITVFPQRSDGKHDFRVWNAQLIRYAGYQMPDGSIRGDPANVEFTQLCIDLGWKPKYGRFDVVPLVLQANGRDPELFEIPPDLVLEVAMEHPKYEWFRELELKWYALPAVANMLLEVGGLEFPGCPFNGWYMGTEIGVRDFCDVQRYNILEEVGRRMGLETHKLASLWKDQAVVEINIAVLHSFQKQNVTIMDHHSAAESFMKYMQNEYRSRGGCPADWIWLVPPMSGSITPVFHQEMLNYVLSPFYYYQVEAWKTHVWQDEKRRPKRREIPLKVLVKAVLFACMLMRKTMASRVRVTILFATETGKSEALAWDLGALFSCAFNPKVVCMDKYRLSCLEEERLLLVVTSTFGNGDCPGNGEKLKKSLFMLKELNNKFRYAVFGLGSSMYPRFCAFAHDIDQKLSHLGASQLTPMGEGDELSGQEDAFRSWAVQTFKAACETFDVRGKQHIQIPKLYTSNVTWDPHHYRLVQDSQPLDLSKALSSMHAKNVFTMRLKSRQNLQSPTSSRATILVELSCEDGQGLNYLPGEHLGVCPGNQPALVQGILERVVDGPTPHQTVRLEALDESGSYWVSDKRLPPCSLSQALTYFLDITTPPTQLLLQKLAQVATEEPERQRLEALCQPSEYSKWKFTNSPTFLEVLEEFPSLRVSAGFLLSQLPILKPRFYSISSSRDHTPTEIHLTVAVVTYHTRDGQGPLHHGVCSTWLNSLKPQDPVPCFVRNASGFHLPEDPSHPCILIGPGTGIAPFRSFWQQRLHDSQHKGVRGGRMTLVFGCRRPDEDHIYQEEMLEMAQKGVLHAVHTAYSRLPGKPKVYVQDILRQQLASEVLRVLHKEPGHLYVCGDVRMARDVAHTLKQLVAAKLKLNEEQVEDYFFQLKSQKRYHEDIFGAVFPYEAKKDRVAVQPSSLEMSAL
Method in brief: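 Caco-2 cells (1×10^6) in Advanced DMEM/10% heat-treated FBS for 12 h, then conditioned in phenol-red-free DMEM/0.5% FBS. Treated 72 h in the same medium, PBS control. Supernatant cleared at 500×g, incubated 2 h with nitrate reductase and cofactors, then Griess reagents I and II. A540 read against a nitrate standard curve (5–35 μM). One-way ANOVA.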

Cancer cell lines [3] = experiment: Inhibition of PI3K in human colon cancer cells assessed as decrease in pAKT level at 2 to 6 uM by Western blot analysis; format: cell-based
Method in brief: (§3)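 Lysates in HEPES pH 7.5/NaCl/EDTA/Triton X-100 buffer with phosphatase and protease inhibitors, cleared at ≥10,000×g for 10 min at 4°C. BCA-quantified, 30 μg per lane. SDS gel, PVDF transfer, probed for PRAS40, phospho-PRAS40, Akt3, phospho-Akt Ser473, p27, cleaved PARP, cyclin D1 and Erk. HRP secondaries, ECL detection.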

Caco-2 [4] = experiment: Selectivity ratio of IC50 for human Caco-2 cells to IC50 for human FF2441 cells
Method in brief: (§4)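 Colon adenocarcinoma lines (Caco-2, HT-29, HCT-116, SW-480) were grown in Advanced DMEM with 10% heat-treated FBS and L-glutamine, or in RPMI-1640 with 10% FBS. They were exposed to PBS vehicle or graded compound (10–100 μM, or 1.6–50 μM) for 72 h, and viability was read by MTS. FF2441 normal fibroblasts were tested by a similar MTS procedure. IC50 was fitted from dose-response curves.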

HT-29 [5] = experiment: Selectivity ratio of IC50 for human HT-29 cells to IC50 for human FF2441 cells; method in brief: as §4
[6] = Selectivity ratio of IC50 for human HCT116 cells to IC50 for human FF2441 cells; format: ADME, cell-based, HCT-116; conditions: HCT116 cells and FF2441 cells; method in brief: as §4
SW480 [7] = experiment: Ratio of IC50 for human SW480 cells to IC50 for human FF2441 cells; method in brief: as §4
Cancer cell lines [8] = experiment: Inhibition of PI3K in human colon cancer cells assessed as decrease in AKT2 level at 2 to 6 uM by Western blot analysis; format: cell-based
Cancer cell lines [9] = experiment: Inhibition of PI3K in human colon cancer cells assessed as decrease in pPRAS40 level at 2 to 6 uM by Western blot analysis; format: cell-based; method in brief: as §3
Cancer cell lines [10] = experiment: Inhibition of PI3K in human colon cancer cells assessed as increase in cleaved PARP level at 2 to 6 uM by Western blot analysis; format: cell-based; method in brief: as §3
Cancer cell lines [11] = experiment: Inhibition of PI3K in human colon cancer cells assessed as increase in p27 level at 2 to 6 uM by Western blot analysis; format: cell-based; method in brief: as §3
Caco-2 [12] = experiment: Antitumor activity against human Caco-2 cells after 72 hrs by MTS assay; format: functional, cell-based; conditions: Caco-2, 72 h
Method in brief: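 Cells plated at 5×10^3 per well for 24 h, then exposed to PBS vehicle or increasing compound concentrations for 72 h. Viable cells were quantified by MTS and expressed as a percentage of the PBS-treated control. IC50 was fitted from dose-response curves, from at least three independent experiments, and reported with standard error.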

HCT-116 = experiment: Antitumor activity against human HCT116 cells after 72 hrs by MTS assay; format: functional, cell-based; conditions: HCT-116, 72 h; method in brief: as §1
SW480 [13] = experiment: Antitumor activity against human SW480 cells after 72 hrs by MTS assay; format: functional, cell-based; conditions: SW480, 72 h; method in brief: as §1
Cancer cell lines [14] = experiment: Inhibition of MAPK in human colon cancer cells assessed as decrease in pAKT level at 2 to 6 uM by Western blot analysis; format: cell-based
Method in brief: (§5)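 They were cleared at ≥10,000×g for 10 min at 4°C and assayed by BCA; 30 μg per lane went on NuPAGE gels, then PVDF. Probes: phospho-Akt (Ser473), phospho-PRAS40, cleaved PARP and p27, with HRP secondaries and ECL detection.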

Cancer cell lines [15] = experiment: Inhibition of MAPK in human colon cancer cells assessed as decrease in pPRAS40 level at 2 to 6 uM by Western blot analysis; format: cell-based; method in brief: as §5
Cancer cell lines [16] = experiment: Inhibition of MAPK in human colon cancer cells assessed as decrease in AKT2 level at 2 to 6 uM by Western blot analysis; format: cell-based
Cancer cell lines [17] = experiment: Inhibition of MAPK in human colon cancer cells assessed as increase in cleaved PARP level at 2 to 6 uM by Western blot analysis; format: cell-based; method in brief: as §5
Cancer cell lines [18] = experiment: Inhibition of MAPK in human colon cancer cells assessed as increase in p27 level at 2 to 6 uM by Western blot analysis; format: cell-based; method in brief: as §5

IC50 (Caco-2 [12]) | IC50 (HCT-116) | Structure (SMILES) | IC50 (WM-115) | IC50 (HT-1080) | IC50 (A549) | IC50 (PC-3) | IC50 (OVCAR-3) | IC50 (MDA-MB-231) | Ratio (Caco-2 [4]) | Ratio (HT-29 [5]) | selectivity ratio [6] | Ratio (SW480 [7]) | IC50 (SW480 [13]) | also measured
– | – | Br.N=C(N)[Se]CCc1ccc(CC[Se]C(=N)N)cc1 | 9.7 µM | 3.22 µM | 4.17 µM | 6.64 µM | 5.33 µM | 6.03 µM | 2 | 2 | 2 | 2 | – | IC50 (HT-29 [1]): 3.84 µM; inhibition [2]: 25%; inhibition (Cancer cell lines [3]): Active; inhibition (Cancer cell lines [8]): Active; inhibition (Cancer cell lines [9]): Active; inhibition (Cancer cell lines [10]): Active; inhibition (Cancer cell lines [11]): Active
> 100 µM | > 100 µM | Br.N=C(N)SCCc1ccccc1 [PHENYLETHYLISOTHIOUREAHYDROBROMIDE] | – | – | – | – | – | – | 2 | 2 | 2 | 2 | > 100 µM | –
59.4 µM | > 100 µM | Br.Br.N=C(N)SCCc1ccc(CCSC(=N)N)cc1 | > 100 µM | > 100 µM | > 100 µM | > 100 µM | > 100 µM | > 100 µM | 2 | – | 2 | 2 | – | inhibition (Cancer cell lines [14]): inactive; inhibition (Cancer cell lines [15]): inactive; inhibition (Cancer cell lines [16]): inactive; inhibition (Cancer cell lines [17]): inactive; inhibition (Cancer cell lines [18]): inactive

Structure (SMILES) | IC50 (Caco-2 [12]) | IC50 (HCT-116) | IC50 (WM-115) | IC50 (HT-1080) | IC50 (A549) | IC50 (PC-3) | IC50 (OVCAR-3) | IC50 (MDA-MB-231) | Ratio (Caco-2 [4]) | Ratio (HT-29 [5]) | selectivity ratio [6] | Ratio (SW480 [7]) | IC50 (SW480 [13]) | also measured
Br.N=C(N)[Se]CCc1ccccc1 | – | > 100 µM | – | – | – | – | – | – | 2 | 2 | 2 | 2 | > 100 µM | –
